≈ marks a conversion by molar mass, not a printed value. Numbered stars: 1 amine (or outer) side, 2 acyl side, 3 side chain; on linkers, the order of the positions; unused ones are H or OH. Bridge positions count the residues as written; N and C are the ends. Square brackets hold non-standard residues; d marks the D form. Peptide text beside a SMILES is read from it. * marks the point of attachment. Benzoyl(4-OPh) = O=C(c1ccc(Oc2ccccc2)cc1)*; Benzoyl(4-Ph) = O=C(c1ccc(-c2ccccc2)cc1)*; NH(2-ClPh) = Clc1ccccc1N*; Octanoyl = CCCCCCCC(=O)*; Dab = NCC[C@H](N)C(=O)O; CO = O=C([*:1])[*:2]
Columns and labels:
Escherichia coli [1] = assay: Antibacterial activity against Escherichia coli ATCC 25922 after 18 hrs by 2 fold serial dilution method; type: functional; conditions: ATCC 25922, 18 h
In short: (§1)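 Overnight cultures in nutrient or Mueller Hinton broth at 37 °C with shaking, diluted 50-fold into fresh MHB and grown 1.5–3 h to mid-log. Inoculum 5×10^5 CFU/mL in 2-fold serial dilutions, final range 32 to 0.015 μg/mL. MIC read visually after 18 h at 37 °C as the lowest concentration with no visible growth.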

Klebsiella pneumoniae [2] = assay: Antibacterial activity against Klebsiella pneumoniae ATCC 13883 after 18 hrs by 2 fold serial dilution method; type: functional; conditions: ATCC 13883, 18 h; in short: as §1
Klebsiella pneumoniae [3] = assay: Antibacterial activity against multidrug resistant Klebsiella pneumoniae ATCC 700603 after 18 hrs by 2 fold serial dilution method; type: functional; conditions: Klebsiella pneumoniae, 700603, 18 h
In short: (§2)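 Overnight cultures at 37 °C in nutrient or Mueller Hinton broth with shaking were diluted 50-fold in MHB and grown 1.5–3 h to mid-log phase. The inoculum was 5×10^5 CFU/mL in MHB. Compounds were 2-fold serially diluted, final 32 to 0.015 μg/mL. After 18 h at 37 °C, the MIC was read visually as the lowest concentration with no visible growth.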

Klebsiella pneumoniae [4] = assay: Antibacterial activity against Klebsiella pneumoniae ATCC BAA-2146 expressing NDM-1 after 18 hrs by 2 fold serial dilution method; type: functional; conditions: ATCC BAA-2146, 18 h; in short: as §2
Acinetobacter baumannii [5] = assay: Antibacterial activity against Acinetobacter baumannii ATCC 19606 after 18 hrs by 2 fold serial dilution method; type: functional; conditions: ATCC 19606, 18 h; in short: as §1
Pseudomonas aeruginosa [6] = assay: Antibacterial activity against Pseudomonas aeruginosa ATCC 27853 after 18 hrs by 2 fold serial dilution method; type: functional; conditions: ATCC 27853, 18 h; in short: as §1
Pseudomonas aeruginosa [7] = assay: Antibacterial activity against clinical isolate polymyxin resistant Pseudomonas aeruginosa FADDI-PA070 after 18 hrs by 2 fold serial dilution method; type: functional; conditions: FADDI-PA070, 18 h
In short: (§3)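 Polymyxin-resistant clinical isolates were grown overnight at 37 °C in NB or MHB with shaking, diluted 50-fold in MHB and grown 1.5–3 h to mid-log phase. The inoculum was 5×10^5 CFU/mL. Compounds were 2-fold broth serial dilutions, final 32 to 0.015 μg/mL; the polymyxin controls ran 128–0.06 μg/mL. The MIC was the lowest concentration with no visible growth after 18 h at 37 °C.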

Pseudomonas aeruginosa [8] = assay: Antibacterial activity against clinical isolate polymyxin resistant Pseudomonas aeruginosa PA9704 after 18 hrs by 2 fold serial dilution method; type: functional; conditions: PA9704, 18 h; in short: as §3
Acinetobacter baumannii [9] = assay: Antibacterial activity against clinical isolate carbapenem and polymyxin resistant Acinetobacter baumannii Ptyela 100734512:2 after 18 hrs by 2 fold serial dilution method; type: functional; conditions: Ptyela 100734512:2, 18 h; in short: as §3
Klebsiella pneumoniae [10] = assay: Antibacterial activity against clinical isolate carbapenem and polymyxin resistant Klebsiella pneumoniae Koprana 100650661:1 after 18 hrs by 2 fold serial dilution method; type: functional; conditions: Koprana 100650661:1, 18 h; in short: as §3
Klebsiella pneumoniae [11] = assay: Antibacterial activity against clinical isolate carbapenem and polymyxin resistant Klebsiella pneumoniae 138-16357-20362 after 18 hrs by 2 fold serial dilution method; type: functional; conditions: 138-16357-20362, 18 h; in short: as §3
[12] = Cytotoxicity against human HepG2 cells after 24 hrs by resazurin assay; type: cell-based; conditions: HepG2 cells
[13] = Cytotoxicity against HEK293 cells after 24 hrs by resazurin assay; type: cell-based; conditions: human, HEK293 cells
[14] = Cytotoxicity against HK2 cells assessed as LDH release by Western blot analysis; type: cell-based, HK-2; conditions: human, primary human renal proximal tubule epithelial cells; read-out: CC50
[15] = Cytotoxicity against HK2 cells assessed as GGT release by Western blot analysis; type: cell-based, HK-2; conditions: human, primary human renal proximal tubule epithelial cells; read-out: CC50
Staphylococcus aureus [16] = assay: microbe, parasite or virus in culture; conditions: ATCC 25923, 18 h
[17] = Cytotoxicity against HK2 cells assessed as LDH release by Western blot analysis; conditions: human, hk-2
[18] = Cytotoxicity against primary human proximal tubule cells assessed as GGT release at 100 ug/mL by Western blot analysis
Escherichia coli [19] = assay: Antibacterial activity against Escherichia coli IFO12734; type: functional
Pseudomonas aeruginosa [20] = assay: Antibacterial activity against Pseudomonas aeruginosa IFO3080; type: functional
Escherichia coli [21] = assay: Antibacterial activity against Escherichia coli; type: functional
Pseudomonas aeruginosa [22] = assay: Antibacterial activity against Pseudomonas aeruginosa; type: functional
Staphylococcus aureus [23] = assay: Antibacterial activity against Staphylococcus aureus; type: functional

| SMILES | MIC (Escherichia coli [1]) [µg/mL] | MIC (Klebsiella pneumoniae [2]) [µg/mL] | MIC (Klebsiella pneumoniae [3]) [µg/mL] | MIC (Klebsiella pneumoniae [4]) [µg/mL] | MIC (Acinetobacter baumannii [5]) [µg/mL] | MIC (Pseudomonas aeruginosa [6]) [µg/mL] | MIC (Pseudomonas aeruginosa [7]) [µg/mL] | MIC (Pseudomonas aeruginosa [8]) [µg/mL] | MIC (Acinetobacter baumannii [9]) [µg/mL] | MIC (Klebsiella pneumoniae [10]) [µg/mL] | MIC (Klebsiella pneumoniae [11]) [µg/mL] | CC50 at 24 h [12] [µM] | CC50 at 24 h [13] [µM] | CC50 [14] [µg/mL] | CC50 [15] [µg/mL] | MIC (Staphylococcus aureus [16]) [µg/mL] | also measured |
| --- | --- | --- | --- | --- | --- | --- | --- | --- | --- | --- | --- | --- | --- | --- | --- | --- | --- |
| CC(C)C[C@@H]1NC(=O)[C@@H](Cc2ccccc2)NC(=O)[C@H](CCN)NC(=O)[C@@H](NC(=O)[C@H](CCN)NC(=O)[C@@H](NC(=O)[C@H](CCN)NC(=O)c2ccc(Oc3ccccc3)cc2)[C@@H](C)O)CCNC(=O)[C@H]([C@@H](C)O)NC(=O)[C@H](CCN)NC(=O)[C@H](CCN)NC1=O ({Benzoyl(4-OPh)}-[Dab]T[Dab][Dab][Dab][dF]L[Dab][Dab]T; lactam 4-C) | 0.5 (≈ 0.397 µM) | 0.5 (≈ 0.397 µM) | 0.5 (≈ 0.397 µM) | 0.5 (≈ 0.397 µM) | 0.5 (≈ 0.397 µM) | 1 (≈ 0.794 µM) | 8 (≈ 6.35 µM) | 32 (≈ 25.4 µM) | 16 (≈ 12.7 µM) | > 32 | > 32 | 287 | 296 | > 128 | > 128 | > 32 | Activity [17]: Non-toxic; Activity [18]: Non-toxic |
| CCCCCCCC(=O)N[C@@H](CCN)C(=O)N[C@H](C(=O)NCC(=O)N[C@H]1CCNC(=O)[C@H]([C@@H](C)O)NC(=O)[C@H](CCN)NC(=O)[C@H](CCN)NC(=O)[C@H](CC(C)C)NC(=O)[C@@H](Cc2ccccc2)NC(=O)[C@H](CCN)NC1=O)[C@@H](C)O (Octanoyl-[Dab]TG[Dab][Dab][dF]L[Dab][Dab]T; lactam 4-C) | 0.5 (≈ 0.436 µM) | 0.5 (≈ 0.436 µM) | 1 (≈ 0.872 µM) | 0.5 (≈ 0.436 µM) | 1 (≈ 0.872 µM) | 2 (≈ 1.74 µM) | > 32 | > 32 | > 32 | > 32 | > 32 | > 300 | > 300 | 122 (≈ 106 µM) | > 128 | > 64 |  |
| CCCCCCCC(=O)N[C@@H](CCN)C(=O)N[C@H](C(=O)N[C@@H](CCN)C(=O)N[C@H]1CCNC(=O)[C@H]([C@@H](C)O)NC(=O)[C@H](CCN)NC(=O)[C@H](CCN)NC(=O)[C@H](CC(C)C)NC(=O)[C@@H](Cc2ccccc2)NC(=O)[C@H](CCN)NC1=O)[C@@H](C)O (Octanoyl-[Dab]T[Dab][Dab][Dab][dF]L[Dab][Dab]T; lactam 4-C) | 0.5 (≈ 0.42 µM) | 2 (≈ 1.68 µM) | 1 (≈ 0.841 µM) | 0.5 (≈ 0.42 µM) | 0.5 (≈ 0.42 µM) | 1 (≈ 0.841 µM) | > 32 | > 128 | > 64 | > 128 | > 128 | > 300 |  |  |  | > 128 | MIC (Escherichia coli [19]): 0.5 µM (≈ 0.595 µg/mL); MIC (Pseudomonas aeruginosa [20]): 1 µM (≈ 1.19 µg/mL) |
| CC(C)C[C@@H]1NC(=O)[C@@H](Cc2ccccc2)NC(=O)[C@H](CCN)NC(=O)[C@@H](NC(=O)[C@H](CCN)NC(=O)[C@@H](NC(=O)[C@H](CCN)NC(=O)c2ccc(-c3ccccc3)cc2)[C@@H](C)O)CCNC(=O)[C@H]([C@@H](C)O)NC(=O)[C@H](CCN)NC(=O)[C@H](CCN)NC1=O ({Benzoyl(4-Ph)}-[Dab]T[Dab][Dab][Dab][dF]L[Dab][Dab]T; lactam 4-C) | 0.5 (≈ 0.402 µM) | 0.5 (≈ 0.402 µM) | 1 (≈ 0.804 µM) | 0.5 (≈ 0.402 µM) | 0.5 (≈ 0.402 µM) | 1 (≈ 0.804 µM) | 8 (≈ 6.43 µM) | > 32 | 8 (≈ 6.43 µM) | > 32 | > 32 | 298 | 297 | > 128 | > 128 | > 32 | Activity [17]: Non-toxic; Activity [18]: Non-toxic |
| CC(C)C[C@@H]1NC(=O)[C@@H](Cc2ccccc2)NC(=O)[C@H](CCN)NC(=O)[C@@H](NC(=O)[C@@H](CO)NC(=O)[C@@H](NC(=O)[C@H](CCN)NC(=O)Nc2ccccc2Cl)[C@@H](C)O)CCNC(=O)[C@H]([C@@H](C)O)NC(=O)[C@H](CCN)NC(=O)[C@H](CCN)NC1=O ({NH(2-ClPh)-CO}-[Dab]T[dS][Dab][Dab][dF]L[Dab][Dab]T; lactam 4-C) | 32 (≈ 26.6 µM) | 32 (≈ 26.6 µM) | 16 (≈ 13.3 µM) | > 32 | > 32 | 8 (≈ 6.65 µM) | > 32 | > 32 | > 32 | > 32 | > 32 | > 300 |  |  |  | > 32 |  |
| CCCCCCCC(=O)NCC(=O)N[C@@H](CCN)C(=O)N[C@H](C(=O)N[C@H]1CCNC(=O)[C@H]([C@@H](C)O)NC(=O)[C@H](CCN)NC(=O)[C@H](CCN)NC(=O)[C@H](CC(C)C)NC(=O)[C@@H](Cc2ccccc2)NC(=O)[C@H](CCN)NC1=O)[C@@H](C)O (Octanoyl-G[Dab]T[Dab][Dab][dF]L[Dab][Dab]T; lactam 4-C) | 16 (≈ 14 µM) | 32 (≈ 27.9 µM) | 8 (≈ 6.98 µM) | 16 (≈ 14 µM) | > 32 | 2 (≈ 1.74 µM) | > 32 | > 32 | > 32 | > 32 | > 32 | > 300 |  |  |  | > 32 |  |
| CCCCCCCC(=O)N[C@H](C(=O)N[C@@H](CCN)C(=O)N[C@H]1CCNC(=O)[C@H]([C@@H](C)O)NC(=O)[C@H](CCN)NC(=O)[C@H](CCN)NC(=O)[C@H](CC(C)C)NC(=O)[C@@H](Cc2ccccc2)NC(=O)[C@H](CCN)NC1=O)[C@@H](C)O [Octanoyl Polymixin B nonapeptide] (Octanoyl-T[Dab][Dab][Dab][dF]L[Dab][Dab]T; lactam 3-C) | 1 (≈ 0.918 µM) | 1 (≈ 0.918 µM) | 2 (≈ 1.84 µM) | 2 (≈ 1.84 µM) | 2 (≈ 1.84 µM) | 0.5 (≈ 0.459 µM) | > 32 | > 32 | > 32 | > 32 | > 32 | > 300 |  |  |  | > 32 | MIC (Escherichia coli [21]): 0.03 µg/mL (≈ 0.0275 µM); MIC (Pseudomonas aeruginosa [22]): 4 µg/mL (≈ 3.67 µM); MIC (Staphylococcus aureus [23]): > 16 µg/mL |
| CCCCCCCC(=O)N[C@@H](CCN)C(=O)N[C@H](C(=O)N[C@@H](CCN)C(=O)N[C@H]1CCNC(=O)[C@H]([C@@H](C)O)NC(=O)[C@H](CCN)NC(=O)[C@H](CCN)NC(=O)[C@H](CC(C)C)NC(=O)[C@@H](Cc2ccccc2)NC(=O)[C@H](CCCNC(=N)N)NC1=O)[C@@H](C)O (Octanoyl-[Dab]T[Dab][Dab]R[dF]L[Dab][Dab]T; lactam 4-C) | 16 (≈ 12.8 µM) | > 32 | 32 (≈ 25.7 µM) | 32 (≈ 25.7 µM) | > 32 | 32 (≈ 25.7 µM) | > 32 | > 32 | > 32 | > 32 | > 32 | > 300 |  |  |  | > 32 |  |
| CCCCCCCC(=O)N[C@@H](CCN)C(=O)N[C@H](C(=O)N[C@@H](CCN)C(=O)N[C@H]1CCNC(=O)[C@H]([C@@H](C)O)NC(=O)[C@H](CCCNC(=N)N)NC(=O)[C@H](CCN)NC(=O)[C@H](CC(C)C)NC(=O)[C@@H](Cc2ccccc2)NC(=O)[C@H](CCN)NC1=O)[C@@H](C)O (Octanoyl-[Dab]T[Dab][Dab][Dab][dF]L[Dab]RT; lactam 4-C) | 16 (≈ 12.8 µM) | > 32 | 8 (≈ 6.42 µM) | 4 (≈ 3.21 µM) | 32 (≈ 25.7 µM) | 1 (≈ 0.803 µM) | > 32 | > 32 | > 32 | > 32 | > 32 | > 300 |  |  |  | > 32 |  |
